# In ChEMBL document CHEMBL1129260, “Evaluation of the stability and animal biodistribution of gadolinium (III) benzylamine-derivatized diethylenetriaminepentaacetic acid” (J Med Chem, 1996):
# Experiments:
# Settings in all cases: in vivo
# Rattus norvegicus [1] = species: Rattus norvegicus; assay: Biodistribution of In-LDTA (conjugated with BSA) protein using [111In]- in mature female Sprague-Dawley rat colon after injecting for 24 hour.; assay type: ADME, organism-based
# In short: (§1)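 SCN-LDTPA was coupled (pH 9 bicine, 24 h, RT) to BSA, mannosylated BSA or galactosylated BSA and FPLC-purified. The conjugate (400 μg) was labeled with 340 μCi 111In acetate at pH 5.5 for 45 min and gel-filtered. Mature female Sprague-Dawley rats received 19 μg of conjugate; four rats per time point. Blood, liver, bone, kidney and colon were taken and reported as %ID/organ.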
# Rattus norvegicus [2] = species: Rattus norvegicus; assay: Biodistribution of Gd-LDTA (conjugated with galactose BSA) protein using [111In]- in mature female Sprague-Dawley rat bone after injecting for 96 hour.; assay type: ADME, organism-based, Bone element
# Rattus norvegicus [3] = species: Rattus norvegicus; assay: Biodistribution of Gd-LDTA (conjugated with galactose BSA) protein using [111In]- in mature female Sprague-Dawley rat colon after injecting for 24 hour.; assay type: ADME, organism-based
# In short: (§2)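 Conjugate of SCN-LDTPA with BSA, mannosylated BSA or galactosylated BSA (10 equiv chelate, pH 9 bicine, RT 24 h; FPLC-purified) was labelled with 340 μCi 111In acetate at pH 5.5 for 45 min. It was then gel-filtered (Biospin-6) and checked for purity by FPLC. Mature female Sprague-Dawley rats received 19 μg of conjugate. Four rats per time point (1, 4, 24, 48 h) were killed; blood, liver, bone, kidney and colon were taken and %ID/organ was calculated.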
# Rattus norvegicus [4] = species: Rattus norvegicus; assay: Biodistribution of Gd-LDTA (conjugated with mannose BSA) protein using [111In]- in mature female Sprague-Dawley rat colon after injecting for 48 hour.; assay type: ADME, organism-based
# Rattus norvegicus [5] = species: Rattus norvegicus; assay: Biodistribution of Gd-DTA (conjugated with BSA)protein using [153Gd]- in mature female Sprague-Dawley rat bone marrow after injecting for 4 hour.
# Rattus norvegicus [6] = species: Rattus norvegicus; assay: Biodistribution of Gd-LDTA (conjugated with galactose BSA) protein using [111In]- in mature female Sprague-Dawley rat colon after injecting for 4 hour.; assay type: ADME, organism-based; in short: as §2
# Rattus norvegicus [7] = species: Rattus norvegicus; assay: Biodistribution of Gd-DTA (conjugated with BSA)protein using [153Gd]- in mature female Sprague-Dawley rat bone after injecting for 48 hour.
# Rattus norvegicus [8] = species: Rattus norvegicus; assay: Biodistribution of Gd-LDTA (conjugated with mannose BSA) protein using [111In]- in mature female Sprague-Dawley rat blood after injecting for 48 hour.; assay type: ADME, organism-based; in short: as §2
# Rattus norvegicus [9] = species: Rattus norvegicus; assay: Biodistribution of In-LDTA (conjugated with galactose BSA)protein using [111In]- in mature female Sprague-Dawley rat colon after injecting for 4 hour.; assay type: ADME, organism-based; in short: as §1
# Rattus norvegicus [10] = species: Rattus norvegicus; assay: Biodistribution of Gd-DTA (conjugated with BSA)protein using [111In]- in mature female Sprague-Dawley rat bone after injecting for 1 hour.; assay type: ADME, organism-based, Bone element; in short: as §2
# Rattus norvegicus [11] = species: Rattus norvegicus; assay: Biodistribution of Gd-DTA (conjugated with BSA)protein using [111In]- in mature female Sprague-Dawley rat blood after injecting for 48 hour.; assay type: ADME, organism-based; in short: as §2
# Rattus norvegicus [12] = species: Rattus norvegicus; assay: Biodistribution of Gd-LDTA (conjugated with galactose BSA) protein using [111In]- in mature female Sprague-Dawley rat bone marrow after injecting for 24 hour.; assay type: ADME, organism-based
# Rattus norvegicus [13] = species: Rattus norvegicus; assay: Biodistribution of Gd-DTA (conjugated with BSA)protein using [153Gd]- in mature female Sprague-Dawley rat bone after injecting for 96 hour.
# Rattus norvegicus [14] = species: Rattus norvegicus; assay: Biodistribution of In-LDTA (conjugated with galactose BSA)protein using [111In]- in mature female Sprague-Dawley rat liver after injecting for 24 hour.; assay type: ADME, organism-based; in short: as §1
# Rattus norvegicus [15] = species: Rattus norvegicus; assay: Biodistribution of In-LDTA (conjugated with galactose BSA)protein using [111In]- in mature female Sprague-Dawley rat liver after injecting for 1 hour.; assay type: ADME, organism-based; in short: as §1
# Rattus norvegicus [16] = species: Rattus norvegicus; assay: Biodistribution of Gd-DTA (conjugated with BSA)protein using [111In]- in mature female Sprague-Dawley rat blood after injecting for 1 hour.; assay type: ADME, organism-based; in short: as §2
# Rattus norvegicus [17] = species: Rattus norvegicus; assay: Biodistribution of In-LDTA protein using [111In]- in mature female Sprague-Dawley rat blood after injecting for 1 hour.; assay type: ADME, organism-based; in short: as §1
# Rattus norvegicus [18] = species: Rattus norvegicus; assay: Biodistribution of Gd-LDTA (conjugated with mannose BSA) protein using [111In]- in mature female Sprague-Dawley rat liver after injecting for 1 hour.; assay type: ADME, organism-based
# Rattus norvegicus [19] = species: Rattus norvegicus; assay: Biodistribution of Gd-LDTA (conjugated with mannose BSA) protein using [111In]- in mature female Sprague-Dawley rat blood after injecting for 24 hour.; assay type: ADME, organism-based; in short: as §2
# Rattus norvegicus [20] = species: Rattus norvegicus; assay: Biodistribution of In-LDTA (conjugated with galactose BSA)protein using [111In]- in mature female Sprague-Dawley rat bone after injecting for 24 hour.; assay type: ADME, organism-based, Bone element; in short: as §1
# Rattus norvegicus [21] = species: Rattus norvegicus; assay: Biodistribution of Gd-LDTA (conjugated with galactose BSA) protein using [111In]- in mature female Sprague-Dawley rat kidney after injecting for 1 hour.; assay type: ADME, organism-based; in short: as §2
# Rattus norvegicus [22] = species: Rattus norvegicus; assay: Biodistribution of Gd-DTA (conjugated with BSA)protein using [153Gd]- in mature female Sprague-Dawley rat bone marrow after injecting for 48 hour.
# Rattus norvegicus [23] = species: Rattus norvegicus; assay: Biodistribution of Gd-LDTA (conjugated with galactose BSA) protein using [111In]- in mature female Sprague-Dawley rat liver after injecting for 48 hour.; assay type: ADME, organism-based; in short: as §2
# Rattus norvegicus [24] = species: Rattus norvegicus; assay: Biodistribution of In-LDTA (conjugated with mannoseBSA)protein using [111In]- in mature female Sprague-Dawley rat blood after injecting for 4 hour.; assay type: ADME, organism-based; in short: as §1
# Rattus norvegicus [25] = species: Rattus norvegicus; assay: Biodistribution of Gd-DTA (conjugated with BSA)protein using [111In]- in mature female Sprague-Dawley rat colon after injecting for 24 hour.; assay type: ADME, organism-based; in short: as §2
# Rattus norvegicus [26] = species: Rattus norvegicus; assay: Biodistribution of Gd-LDTA (conjugated with mannose BSA) protein using [111In]- in mature female Sprague-Dawley rat bone marrow after injecting for 1 hour.; assay type: ADME, organism-based
# Rattus norvegicus [27] = species: Rattus norvegicus; assay: Biodistribution of Gd-LDTA (conjugated with galactose BSA) protein using [111In]- in mature female Sprague-Dawley rat blood after injecting for 24 hour.; assay type: ADME, organism-based; in short: as §2
# Rattus norvegicus [28] = species: Rattus norvegicus; assay: Biodistribution of In-LDTA (conjugated with mannoseBSA) protein using [111In]- in mature female Sprague-Dawley rat liver after injecting for 48 hr.; assay type: ADME, organism-based; in short: as §1
# Rattus norvegicus [29] = species: Rattus norvegicus; assay: Biodistribution of In-LDTA (conjugated with mannoseBSA) protein using [111In]- in mature female Sprague-Dawley rat kidney after injecting for 1 hour.; assay type: ADME, organism-based; in short: as §1
# Rattus norvegicus [30] = species: Rattus norvegicus; assay: Biodistribution of In-LDTA (conjugated with mannoseBSA) protein using [111In]- in mature female Sprague-Dawley rat bone after injecting for 1 hour.; assay type: ADME, organism-based, Bone element; in short: as §1
# Rattus norvegicus [31] = species: Rattus norvegicus; assay: Biodistribution of Gd-DTA (conjugated with BSA)protein using [153Gd]- in mature female Sprague-Dawley rat bone marrow after injecting for 24 hour.
# Rattus norvegicus [32] = species: Rattus norvegicus; assay: Biodistribution of Gd-LDTA (conjugated with galactose BSA) protein using [111In]- in mature female Sprague-Dawley rat bone marrow after injecting for 1 hour.; assay type: ADME, organism-based
# Rattus norvegicus [33] = species: Rattus norvegicus; assay: Biodistribution of Gd-LDTA (conjugated with galactose BSA) protein using [111In]- in mature female Sprague-Dawley rat colon after injecting for 48 hour.; assay type: ADME, organism-based; in short: as §2
# Rattus norvegicus [34] = species: Rattus norvegicus; assay: Biodistribution of Gd-LDTA (conjugated with galactose BSA) protein using [153Gd]- in mature female Sprague-Dawley rat blood after injecting for 48 hour.
# Rattus norvegicus [35] = species: Rattus norvegicus; assay: Biodistribution of In-LDTA (conjugated with galactose BSA)protein using [111In]- in mature female Sprague-Dawley rat bone after injecting for 4 hour.; assay type: ADME, organism-based, Bone element; in short: as §1
compound,measurement,setting,value
Nc1ccc(CC(C(=O)O)N(CCN(CC(=O)O)CC(=O)O)CCN(CC(=O)O)CC(=O)O)cc1 (stereo not given),ID/organ,Rattus norvegicus [1],2.87%
same,ID/organ,Rattus norvegicus [2],9.55%
same,ID/organ,Rattus norvegicus [3],6.07%
same,ID/organ,Rattus norvegicus [4],0.21%
same,ID/organ,Rattus norvegicus [5],1.75%
same,ID/organ,Rattus norvegicus [6],4.09%
same,ID/organ,Rattus norvegicus [7],35.9%
same,ID/organ,Rattus norvegicus [8],0.04%
same,ID/organ,Rattus norvegicus [9],4.8%
same,ID/organ,Rattus norvegicus [10],18.1%
same,ID/organ,Rattus norvegicus [11],3.37%
same,ID/organ,Rattus norvegicus [12],0.04%
same,ID/organ,Rattus norvegicus [13],44.6%
same,ID/organ,Rattus norvegicus [14],65.4%
same,ID/organ,Rattus norvegicus [15],99.7%
same,ID/organ,Rattus norvegicus [16],83.4%
same,ID/organ,Rattus norvegicus [17],61.3%
same,ID/organ,Rattus norvegicus [18],70.2%
same,ID/organ,Rattus norvegicus [19],0.063%
same,ID/organ,Rattus norvegicus [20],0.379%
same,ID/organ,Rattus norvegicus [21],0.114%
same,ID/organ,Rattus norvegicus [22],2.46%
same,ID/organ,Rattus norvegicus [23],34.8%
same,ID/organ,Rattus norvegicus [24],0.149%
same,ID/organ,Rattus norvegicus [25],2.83%
same,ID/organ,Rattus norvegicus [26],2.61%
same,ID/organ,Rattus norvegicus [27],0.02%
same,ID/organ,Rattus norvegicus [28],61%
same,ID/organ,Rattus norvegicus [29],0.144%
same,ID/organ,Rattus norvegicus [30],10.5%
same,ID/organ,Rattus norvegicus [31],3.07%
same,ID/organ,Rattus norvegicus [32],0.031%
same,ID/organ,Rattus norvegicus [33],35.3%
same,ID/organ,Rattus norvegicus [34],0.037%
same,ID/organ,Rattus norvegicus [35],0.329%
